From ChEMBL document CHEMBL5034012, “Procainamide-SAHA Fused Inhibitors of hHDAC6 Tackle Multidrug-Resistant Malaria Parasites” (J Med Chem, 2021)
Active and inactive are the calls of the source. No cut-off for these calls is given here.

How the values were obtained:
[1] = test system: Plasmodium falciparum; assay: Antiplasmodial activity against Plasmodium falciparum NF54 assessed as reduction in growth in intraerythrocytic development cycle at 3 to 10 times of IC50 concentration incubated for 24 to 36 hrs measured after 72 hrs of post synchronization by SYBR Green 1 assay; type: functional; parameters: scale not given: the % may be the effect or the level left; details: time 24-36 hrs
[2] = test system: Plasmodium falciparum; assay: Inhibition of Plasmodium falciparum HDAC activity using nuclear extract assessed as inhibition of acetylation at 1 to 10 uM; details: dose 1-10 µM
Method in brief: (§1)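 P. falciparum protein extract (3x10⁻³mg) incubated with compound and 43 µM Tosyl-Gly-Pro-Lys(Ac)-AMC. Buffer: 25mM Tris-HCl pH 8, 140mM NaCl, 3mM KCl, 1mM MgCl₂. Run 45 min at 37°C, then trypsin 15min at RT, then ethanol. Fluorescence read at ex 380/em 460nm. Normalized to DMSO. Duplicates in ≥2 independent experiments.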

[3] = test system: Plasmodium falciparum; assay: Antiplasmodial activity against Plasmodium falciparum 3D7 assessed as time to kill initial parasite load at 10 times IC50 concentration; type: functional
Method in brief: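 Parasite reduction rate assay on 3D7 cultures containing mostly rings, with DHA and pyrimethamine as references. Exposure windows of 6, 24, 48, 72 and 96h; cells then washed, serially diluted 1/3 in fresh RBC and grown 3 weeks before SYBR-green I read-out. Number of wells with growth gives viable parasites per time point, per Sanz et al. One experiment in duplicate.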

[4] = test system: Plasmodium falciparum; assay: Antiplasmodial activity against Plasmodium falciparum late stage IV-V gametocytes assessed as reduction in number of exflagellation centers in at 1 to 10 uM treated for 72 hrs; type: functional, organism-based; details: dose 1-10 µM
Method in brief: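 Synchronous gametocytes induced; asexual forms removed with N-acetyl glucosamine for 5 days. Day-9 stage IV-V gametocytes, about 1% gametocytemia at 2% hematocrit, treated 72h at 10, 5, 1 or 0.5 µM against 0.1% DMSO. Then washed and recultured with daily medium changes. […], pelleted cells mixed 1:1 with human serum. Exflagellation centers counted over ≥10 fields at 40× within one hour. Two independent experiments; one-way ANOVA.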

[5] = test system: Plasmodium falciparum; assay: Antiplasmodial activity against Plasmodium falciparum NF54 assessed as reduction in growth in intraerythrocytic development cycle at 10 times of IC50 concentration incubated for 6 hrs measured after 72 hrs of post synchronization […]; type: functional, organism-based
Method in brief: (§2)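 NF54 asexual parasites tightly synchronized to 0–3hpi. Exposed for 6h at 3× or 10× IC50, starting at 0, 6, 12, 18, 24, 30, 36 or 42hpi. Cells then pelleted, washed in RPMI and returned to culture. Parasitemia counted at 72h post-synchronization on Giemsa-stained thin smears. Survival expressed relative to DMSO. Three independent experiments, one well per condition.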

[6] = target: DNA (cytosine-5)-methyltransferase 3A (Homo sapiens) (UniProt Q9Y6K1); assay: Inhibition of human DNMT3A methylation
DNA (cytosine-5)-methyltransferase 3A (Homo sapiens), sequence (Q9Y6K1 whole entry, looked up): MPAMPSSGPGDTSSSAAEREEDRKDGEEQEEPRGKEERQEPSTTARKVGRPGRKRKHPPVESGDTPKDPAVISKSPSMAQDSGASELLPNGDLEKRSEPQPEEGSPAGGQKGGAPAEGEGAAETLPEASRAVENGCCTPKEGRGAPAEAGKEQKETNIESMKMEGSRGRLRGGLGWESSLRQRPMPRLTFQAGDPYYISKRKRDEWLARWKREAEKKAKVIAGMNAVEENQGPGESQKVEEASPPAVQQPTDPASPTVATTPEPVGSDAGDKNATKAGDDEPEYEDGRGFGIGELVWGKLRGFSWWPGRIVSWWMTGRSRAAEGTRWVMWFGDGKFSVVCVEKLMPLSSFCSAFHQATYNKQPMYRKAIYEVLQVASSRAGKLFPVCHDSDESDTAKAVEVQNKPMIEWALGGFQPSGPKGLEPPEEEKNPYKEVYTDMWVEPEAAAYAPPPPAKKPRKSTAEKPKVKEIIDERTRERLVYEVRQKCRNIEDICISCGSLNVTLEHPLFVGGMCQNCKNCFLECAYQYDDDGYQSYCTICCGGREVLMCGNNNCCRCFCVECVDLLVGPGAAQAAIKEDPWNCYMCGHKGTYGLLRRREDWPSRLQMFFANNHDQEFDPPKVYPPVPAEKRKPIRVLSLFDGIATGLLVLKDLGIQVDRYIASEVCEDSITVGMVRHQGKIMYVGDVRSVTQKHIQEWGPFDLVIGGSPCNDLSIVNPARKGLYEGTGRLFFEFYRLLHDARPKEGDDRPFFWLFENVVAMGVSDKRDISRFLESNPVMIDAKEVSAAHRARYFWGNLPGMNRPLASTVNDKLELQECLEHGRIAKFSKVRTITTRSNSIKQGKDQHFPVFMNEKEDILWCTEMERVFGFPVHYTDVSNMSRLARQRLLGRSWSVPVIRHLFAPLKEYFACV

[7] = test system: Plasmodium falciparum; assay: Inhibition of Plasmodium falciparum DNMT activity using nuclear extract assessed as DNA methylation at 32 uM
Method in brief: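 P. falciparum nuclear extracts tested at 32 µM compound, or the equivalent DMSO. DNA methylation activity normalized to the DMSO sample. Triplicates in two independent experiments.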

[8] = test system: Plasmodium falciparum; assay: Antiplasmodial activity against synchronized Plasmodium falciparum NF54 assessed as effect on ring stage parasite growth in intraerythrocytic development cycle at 10 times IC50 concentration incubated upto 48 hrs measured after 72 hrs of post synchronization by SYBR Green 1 assay; type: functional, organism-based; details: time hrs <=48
[9] = test system: HL-60; assay: Cytotoxicity against human HL-60 cells assessed as inhibition of cell proliferation at 32 uM measured after 72 hrs by ATPlite assay; type: functional
Method in brief: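 Cells exposed to compound for 72h; viability read by ATPlite. DMSO control. Technical triplicates, at least two biological replicates. IC50 interpolated from the curves.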

[10] = test system: Plasmodium falciparum; assay: Antiplasmodial activity against Plasmodium falciparum NF54 assessed as reduction in growth in intraerythrocytic development cycle at 3 times of IC50 concentration incubated for 6 hrs measured after 72 hrs of post synchronization […]; type: functional, organism-based; method in brief: as §2
[11] = test system: Plasmodium falciparum; assay: Antiplasmodial activity against synchronized Plasmodium falciparum NF54 assessed as effect on ring stage parasite growth in intraerythrocytic development cycle at 3 times IC50 concentration measured upto 48 hrs of cell cycle by SYBR Green 1 assay; type: functional, organism-based; details: time hrs <=48
[12] = target: Histone deacetylase; assay: Inhibition of human HDAC using human HeLa cell nuclear extract measured after 60 mins by fluorescence assay; type: tissue-based
[13] = target: Histone deacetylase (Homo sapiens) (UniProt Q13547+O15379+Q9UBN7+Q92769+Q9UQL6+Q8WUI4+Q9BY41+Q96DB2+P56524+Q9UKV0+Q969S8); assay: Inhibition of human HDAC activity using nuclear extract of HeLa cells assessed as inhibition of acetylation; type: tissue-based
Method in brief: as §1, with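 “HeLa nuclear” for “P. falciparum protein”, “trypsin (1mg/mL)” for “trypsin”, “AMC fluorescence” for “Fluorescence”, “Background subtracted; data normalized” for “Normalized”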

[14] = Microsomal stability in human liver microsomes assessed as parent compound remaining after 1 hrs; type: ADME, Microsome; details: read-out: Stability
[15] = test system: HL-60; assay: cells; type: functional, cell-based; details: Homo sapiens, HL-60, 72 h
[16] = test system: Plasmodium berghei; assay: Antimalarial activity against Plasmodium berghei infected in C57BL/6 mouse cerebral malaria model infected with assessed as increase in mouse survival days at 20 mg/kg, ip bid; type: functional, organism-based
Method in brief: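 Female C57BL/6 mice, 6 weeks old, infected i.p. with 10⁵ iRBC of GFP-expressing P. berghei ANKA. Dosing i.p. started 2h post-infection and ran 4 days: hydrochloride salt at 20mg/kg twice daily, vehicle control, or chloroquine 25mg/kg daily. Parasitemia measured daily by flow cytometry of 200,000 RBCs and confirmed by Giemsa smears. Parasitemia and mortality followed 10 days; n=5 mice/group, single experiment.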

[17] = Stability in rat plasma assessed as parent compound remaining after 2 hrs; type: ADME, cell-free; details: read-out: Stability
[18] = Stability in human plasma assessed as parent compound remaining after 2 hrs; type: ADME, cell-free; details: read-out: Stability
[19] = test system: Plasmodium berghei; assay: Antimalarial activity against Plasmodium berghei infected in C57BL/6 mouse cerebral malaria model infected with assessed as growth reduction at 20 mg/kg, ip bid measured after 4 days; type: functional, organism-based; details: time 4.0 day
Method in brief: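 Female C57BL/6 mice, 6 weeks old, infected i.p. with 10⁵ iRBC of GFP-expressing P. berghei ANKA. Treatment began 2h post-infection: i.p. 20mg/kg twice daily for 4 days, vehicle controls alongside; chloroquine 25mg/kg daily as positive control. Hydrochloride salt used. Parasitemia read daily by flow cytometry of 200,000 RBCs and confirmed on Giemsa smears. Mortality followed for 10 days. Single experiment, 5 mice per group.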

[20] = Microsomal stability in rat liver microsomes assessed as parent compound remaining after 1 hrs; type: ADME, Microsome; details: read-out: Stability

Structure (SMILES)	Activity [1]	Activity [2]	LT99.9 [3] [h]	Activity [4]	Activity [5]	inhibition [6]	Activity [7]	Activity [8]	inhibition at 32 µM [9] [%]	Activity [10]	Activity [11]	IC50 [12] [µM]	inhibition [13]	remaining at 1 h [14] [%]	IC50 [15] [µM]	Survival [16]	remaining at 2 h [17] [%]	remaining at 2 h [18] [%]	Activity [19]	remaining at 1 h [20] [%]
CCN(CC)CCNC(=O)c1ccc(NC(=O)CCCCCCC(=O)NO)cc1	<=85%	Active	40.3	Active	inactive	inactive	inactive	inactive	65	inactive	inactive	0.06	Active	–	–	–	–	–	–	–
O=C(CCCCCCC(=O)Nc1ccc(C(=O)NC2CCNCC2)cc1)NO	–	–	34.3	Active	–	–	–	–	–	–	–	0.14	–	100	100	Active	85	85	Active	100
